One experiment relates to Staphylococcus aureus. Briefly: Antibacterial activity against Staphylococcus aureus after 24 hrs by two fold serial dilution technique. It is filed as functional. The method in brief:
(§1)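 Twofold serial broth dilution in nutrient broth. Compounds were taken up in DMSO as 1 mg/ml stocks, and 0.2 ml of stock was added to 1.8 ml of seeded broth for the first dilution, giving six dilutions in all. Seeded broth came from 24 h nutrient agar cultures, with a final inoculum of 10⁵ cfu/ml at pH 7.4 ± 0.2. Tubes were incubated at 37 ± 1 °C, and MIC was read visually after 24 h. Broth-only and solvent controls were included.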

In the next experiment the test system is Escherichia coli. In words: Antibacterial activity against Escherichia coli after 24 hrs by two fold serial dilution technique. The experiment is classed as functional. The method in brief:
as §1

The subject of a further experiment is Klebsiella pneumoniae. In words: Antibacterial activity against Klebsiella pneumoniae after 24 hrs by two fold serial dilution technique. It is filed as functional. The method in brief:
as §1

Another experiment relates to Pseudomonas aeruginosa. Briefly: Antibacterial activity against Pseudomonas aeruginosa after 24 hrs by two fold serial dilution technique. The experiment is classed as functional. A digest of the protocol:
as §1

The next experiment concerns Salmonella typhi. Briefly: Antibacterial activity against Salmonella typhi after 24 hrs by two fold serial dilution technique. It is filed as functional, Salmonella enterica subsp. enterica serovar Typhi. The following applies: Salmonella enterica. The method in brief: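 Twofold serial broth dilution in nutrient broth. Compounds dissolved in DMSO as 1 mg/ml stocks; 0.2 ml added to 1.8 ml seeded broth, then serially diluted to six dilutions. Inoculum from 24 h nutrient agar cultures, final 10⁵ cfu/ml, pH 7.4 ± 0.2. Incubated at 37 ± 1 °C; MIC read visually at 24 h. Seeded-broth and solvent controls; ciprofloxacin standard.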

The next experiment concerns Candida albicans. In words: Antifungal activity against Candida albicans after 72 to 96 hrs by two fold serial dilution technique. It is filed as functional. A digest of the protocol:
(§2)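 Twofold serial dilution in Sabouraud's dextrose broth. Compounds were taken up in DMSO as 1 mg/ml stocks, and 0.2 ml of stock was added to 1.8 ml of seeded broth for the first dilution, giving six dilutions. Seeded broth came from 24 h to 7-day Sabouraud's agar slant cultures, with a final inoculum of 1.1–1.5 × 10² cfu/ml. Tubes were incubated at 28 ± 1 °C for 72–96 h, and MIC was read visually. Broth-only and solvent controls were included.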

For the next experiment, the system named is Aspergillus flavus. Briefly: Antifungal activity against Aspergillus flavus after 72 to 96 hrs by two fold serial dilution technique. It is filed as functional. The method in brief: as §2
The test system of the next experiment is Rhizopus. Briefly: Antifungal activity against Rhizopus after 72 to 96 hrs by two fold serial dilution technique. The experiment is classed as functional. A digest of the protocol:
as §2

Another experiment relates to Mucor. In words: Antifungal activity against Mucor after 72 to 96 hrs by two fold serial dilution technique. The experiment is classed as functional. The method in brief: as §2

Values after ≈ are worked out from the molar mass of the structure shown.

What is called MIC is the lowest concentration that inhibits growth of the organism. Low values mean inhibition by little substance, high ones a need for much substance.

In the case of `CC1=C(C(=O)OC(C)C)C(c2ccc(C)cc2)NC(=O)N1` (stereo not drawn), the MIC turned out to be 100 µg/mL (≈ 347 µM) with Staphylococcus aureus; 100 µg/mL (≈ 347 µM) in the experiment with Escherichia coli; 100 µg/mL (≈ 347 µM) against Klebsiella pneumoniae; 50 µg/mL (≈ 173 µM) in the experiment on Pseudomonas aeruginosa; 100 µg/mL (≈ 347 µM) with Salmonella typhi; 50 µg/mL (≈ 173 µM) in the experiment on Candida albicans. Also, the MIC against Aspergillus flavus stood at 200 µg/mL (≈ 694 µM); in the experiment with Rhizopus it was 50 µg/mL (≈ 173 µM); in the experiment on Mucor it was 50 µg/mL (≈ 173 µM).

`CC1=C(C(=O)OC(C)C)C(c2ccc(Cl)cc2)NC(=O)N1` (stereo not drawn): the MIC was 25 µg/mL (≈ 81 µM) in the experiment on Staphylococcus aureus; 50 µg/mL (≈ 162 µM) against Escherichia coli; 50 µg/mL (≈ 162 µM) in the experiment with Klebsiella pneumoniae; 25 µg/mL (≈ 81 µM) against Pseudomonas aeruginosa; 25 µg/mL (≈ 81 µM) in the experiment with Salmonella typhi; 25 µg/mL (≈ 81 µM) against Candida albicans. For the same molecule, the results for the MIC against Aspergillus flavus, against Rhizopus and in the experiment with Mucor were 100 µg/mL (≈ 324 µM), 25 µg/mL (≈ 81 µM) and 50 µg/mL (≈ 162 µM), respectively.

In the case of `CC1=C(C(=O)OC(C)C)C(c2ccc(F)cc2)NC(=O)N1` (stereo not drawn), the MIC was determined as 12.5 µg/mL (≈ 42.8 µM) in the experiment with Staphylococcus aureus; 25 µg/mL (≈ 85.5 µM) against Escherichia coli; 25 µg/mL (≈ 85.5 µM) in the experiment on Klebsiella pneumoniae; 12.5 µg/mL (≈ 42.8 µM) in the experiment with Pseudomonas aeruginosa; 12.5 µg/mL (≈ 42.8 µM) against Salmonella typhi; 12.5 µg/mL (≈ 42.8 µM) against Candida albicans. In addition, the figures for the MIC against Aspergillus flavus, in the experiment with Rhizopus and with Mucor were 25 µg/mL (≈ 85.5 µM), 12.5 µg/mL (≈ 42.8 µM) and 25 µg/mL (≈ 85.5 µM), respectively.

Take `CC1=C(C(=O)OC(C)C)C(c2ccccc2Cl)NC(=O)N1` (stereo not drawn): the minimum inhibitory concentration (MIC) in the experiment with Staphylococcus aureus was found to be 25 µg/mL (≈ 81 µM); against Escherichia coli, 50 µg/mL (≈ 162 µM); in the experiment with Klebsiella pneumoniae, 50 µg/mL (≈ 162 µM); in the experiment with Pseudomonas aeruginosa, 25 µg/mL (≈ 81 µM); with Salmonella typhi it was 25 µg/mL (≈ 81 µM); in the experiment on Candida albicans, 25 µg/mL (≈ 81 µM). Also, the MIC against Aspergillus flavus turned out to be 100 µg/mL (≈ 324 µM); in the experiment on Rhizopus, 50 µg/mL (≈ 162 µM); against Mucor it was 50 µg/mL (≈ 162 µM).

For `CC1=C(C(=O)OC(C)C)C(c2ccc([N+](=O)[O-])cc2)NC(=O)N1` (stereo not drawn), the MIC against Staphylococcus aureus, against Escherichia coli, in the experiment with Klebsiella pneumoniae, with Pseudomonas aeruginosa, with Salmonella typhi and in the experiment on Candida albicans was 12.5 µg/mL (≈ 39.1 µM) each time. Further, the MIC stood at 25 µg/mL (≈ 78.3 µM) with Aspergillus flavus, 12.5 µg/mL (≈ 39.1 µM) against Rhizopus and 12.5 µg/mL (≈ 39.1 µM) in the experiment with Mucor.

With `C[C@@H]1[C@H](O)[C@@H](C)/C=C/C=C/C=C/C=C/C=C/C=C/C=C/[C@H](O[C@@H]2O[C@H](C)[C@@H](O)[C@H](N)[C@@H]2O)C[C@@H]2O[C@](O)(C[C@@H](O)C[C@@H](O)[C@H](O)CC[C@@H](O)C[C@@H](O)CC(=O)O[C@H]1C)C[C@H](O)[C@H]2C(=O)O` [AMPHOTERICIN B], the MIC against Candida albicans is 25 µg/mL (≈ 27.1 µM); with Aspergillus flavus it was 50 µg/mL (≈ 54.1 µM); in the experiment with Rhizopus, 25 µg/mL (≈ 27.1 µM); against Mucor, 50 µg/mL (≈ 54.1 µM).

Regarding `CC1=C(C(=O)OC(C)C)C(c2ccccc2)NC(=O)N1` (stereo not drawn), the MIC was 200 µg/mL (≈ 729 µM) against Staphylococcus aureus; 200 µg/mL (≈ 729 µM) with Escherichia coli; 200 µg/mL (≈ 729 µM) with Klebsiella pneumoniae; 100 µg/mL (≈ 365 µM) in the experiment on Pseudomonas aeruginosa; 200 µg/mL (≈ 729 µM) against Salmonella typhi; 100 µg/mL (≈ 365 µM) against Candida albicans. For the same molecule, the MIC with Rhizopus and with Mucor was 200 µg/mL (≈ 729 µM) in each case.

On to `O=C(O)c1cn(C2CC2)c2cc(N3CCNCC3)c(F)cc2c1=O` [CIPROFLOXACIN], for which the MIC in the experiment with Escherichia coli was found to be 25 µg/mL (≈ 75.4 µM); against Klebsiella pneumoniae it was 25 µg/mL (≈ 75.4 µM); with Salmonella typhi, 50 µg/mL (≈ 151 µM).

`COc1ccc(C2NC(=O)NC(C)=C2C(=O)OC(C)C)cc1` (stereo not drawn): the MIC in the experiment with Staphylococcus aureus was 50 µg/mL (≈ 164 µM); in the experiment on Escherichia coli, 100 µg/mL (≈ 329 µM); with Klebsiella pneumoniae, 100 µg/mL (≈ 329 µM); against Pseudomonas aeruginosa, 50 µg/mL (≈ 164 µM); with Salmonella typhi, 50 µg/mL (≈ 164 µM); against Candida albicans, 50 µg/mL (≈ 164 µM). Moreover, the MIC in the experiment on Aspergillus flavus was found to be 100 µg/mL (≈ 329 µM); in the experiment on Rhizopus, 50 µg/mL (≈ 164 µM); against Mucor, 50 µg/mL (≈ 164 µM).

On to `CC1=C(C(=O)OC(C)C)C(c2ccccc2)NC(=S)N1` (stereo not drawn), for which the MIC amounted to 50 µg/mL (≈ 172 µM) against Staphylococcus aureus; 200 µg/mL (≈ 689 µM) against Escherichia coli; 100 µg/mL (≈ 344 µM) with Klebsiella pneumoniae; 50 µg/mL (≈ 172 µM) with Pseudomonas aeruginosa; 100 µg/mL (≈ 344 µM) in the experiment on Salmonella typhi; 50 µg/mL (≈ 172 µM) with Candida albicans. Besides, the MIC was found to be 100 µg/mL (≈ 344 µM) with Aspergillus flavus, 100 µg/mL (≈ 344 µM) in the experiment with Rhizopus and 50 µg/mL (≈ 172 µM) against Mucor.
